Reference: article PMC4935662 (Molecular pharmaceutics, 2016)

What was measured:
[1] = cited from earlier work
[2] = test system: blood-brain barrier (BBB); assay: In situ rat brain perfusion of Gd-DTPA, quantitative T1 mapping MRI; assay type: in vivo, Sprague-Dawley rats; conditions: Gd-DTPA 0.6 mmol/kg, brain-ventral
Summary of the method: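 Adult male Sprague-Dawley rats (250–350 g). A 10-sec saline post-perfusion wash followed. Sacrificed animals underwent quantitative T1 mapping MRI at room temperature; R1 = 1/T1 was taken per brain region.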

[3] = single administration at 1.0 mmol/kg in rats; cited from earlier work
[4] = test system: blood-brain barrier (BBB); conditions: cited from earlier work

## CC[C@@]1(O)C(=O)OCc2c1cc1n(c2=O)Cc2cc3ccccc3nc2-1 [CPT, camptothecin]
[1]; phosphate-buffered saline solution containing 4% human plasma
  time of conversion to the CPT-carboxylate form: 11 min
[1]; undergoes lactone hydrolysis to CPT-carboxylate at pH 7.4, no reference given
  pH below which the lactone group is stable: < 5.5

## O=C([O-])CN(CCN(CC(=O)[O-])CC(=O)O)CCN(CC(=O)[O-])CC(=O)O.[Gd+3] [Gd-DTPA, gadolinium-diethylenetriaminepentaacetate]
[2]; HAV6 1.0 mM, olfactory bulb, hippocampus, cerebellum, deep-rostral, deep-caudal regions
  R1 values, Gd-DTPA in presence of HAV6 compared to Gd-DTPA and vehicle: more significantly increased R1 values
[2]; cortex, deep-caudal
  R1 values, Gd-DTPA and vehicle compared to vehicle only: increased R1 values
[3]
  tolerability / organ toxicity: well tolerated without any organ toxicity

## Ac-SHAVSS-NH2 [HAV6, Ac-SHAVSS-NH2]
[4]; 25 kDa IRdye 800cw-PEG
  brain delivery of IRdye 800cw-PEG delivered 1 h after administration of peptide: no enhancement of brain delivery
[4]; Balb/c mice
  duration of BBB opening: less than 1 h
